In ChEMBL document CHEMBL4184260, “Fluorous-tag assisted synthesis of a glycosaminoglycan mimetic tetrasaccharide as a high-affinity FGF-2 and midkine ligand” (Bioorg Med Chem, 2018):

Key:
[1] = target: Fibroblast growth factor 2 (Homo sapiens, UniProt P09038); experiment: Inhibition of fluorescein labelled heparin-like hexasaccharide probe binding to recombinant human FGF-2 after 5 mins by fluorescence polarization assay
[2] = target: T1, Midkine (Homo sapiens, UniProt P21741); experiment: Inhibition of fluorescein labelled heparin-like hexasaccharide probe binding to recombinant human midkine after 5 mins by fluorescence polarization assay
T1 sequence (P21741 whole entry): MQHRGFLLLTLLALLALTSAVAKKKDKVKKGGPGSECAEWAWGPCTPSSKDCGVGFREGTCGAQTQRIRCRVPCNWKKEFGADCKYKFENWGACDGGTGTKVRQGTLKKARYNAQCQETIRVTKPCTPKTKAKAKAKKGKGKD
Summary of the method: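 Recombinant human midkine at 63 nM final with 10 nM fluorescein-labelled heparin-like hexasaccharide probe in PBS (10 mM, pH 7.4) plus 0.5% BSA. […] Shaken 5 min in the dark; polarization read at ex 485 / em 535 nm. Triplicate wells averaged, one-site competition fit for IC50. At least three independent experiments.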

[3] = Solubility of the compound in PBS buffer at 100 uM at pH 7.4 in presence of 1% DMSO; type: physicochemical; details: pH 7.4, 100 µM

Fibroblast growth factor 2, sequence (P09038 143-288 limits assumed): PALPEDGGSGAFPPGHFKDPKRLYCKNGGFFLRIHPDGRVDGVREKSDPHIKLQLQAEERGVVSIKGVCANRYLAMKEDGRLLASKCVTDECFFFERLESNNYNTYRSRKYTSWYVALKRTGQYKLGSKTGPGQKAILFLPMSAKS

| IC50 [1] [µM] | IC50 [2] [µM] | solubility [3] | SMILES |
| --- | --- | --- | --- |
| 271 | 254 | – | COc1ccc(O[C@@H]2O[C@H](C(=O)O)[C@@H](O[C@@H]3O[C@H](COS(=O)(=O)O)[C@@H](OS(=O)(=O)O)[C@H](O[C@@H]4O[C@H](C(=O)O)[C@@H](O[C@@H]5O[C@H](COS(=O)(=O)O)[C@@H](OS(=O)(=O)O)[C@H](O)[C@H]5NC(C)=O)[C@H](O)[C@H]4O)[C@H]3NC(C)=O)[C@H](O)[C@H]2O)cc1 |
| 42 | 1.3 | – | COc1ccc(O[C@@H]2O[C@H](C(=O)OCc3ccccc3)[C@@H](O[C@@H]3O[C@H](COS(=O)(=O)O)[C@@H](OS(=O)(=O)O)[C@H](O[C@@H]4O[C@H](C(=O)OCc5ccccc5)[C@@H](O[C@@H]5O[C@H](COS(=O)(=O)O)[C@@H](OS(=O)(=O)O)[C@H](OC(=O)CCC(C)=O)[C@H]5NC(=O)C(F)(F)F)[C@H](OCc5ccccc5)[C@H]4OC(=O)c4ccccc4)[C@H]3NC(=O)C(F)(F)F)[C@H](OCc3ccccc3)[C@H]2OC(=O)c2ccccc2)cc1 |
| – | – | Soluble | COc1ccc(O[C@@H]2O[C@H](COC(=O)CCC(F)(F)C(F)(F)C(F)(F)C(F)(F)C(F)(F)C(F)(F)C(F)(F)C(F)(F)F)[C@@H](O[C@@H]3O[C@H](CO[SH+]([O-])(O)O)[C@@H](O[SH+]([O-])(O)O)[C@H](O[C@@H]4O[C@H](COC(=O)C(C)(C)C)[C@@H](O[C@@H]5O[C@H](CO[SH+]([O-])(O)O)[C@@H](O[SH+]([O-])(O)O)[C@H](OC(=O)CCC(C)=O)[C@H]5N5C(=O)c6ccccc6C5=O)[C@H](OCc5ccccc5)[C@H]4OC(=O)c4ccccc4)[C@H]3N3C(=O)c4ccccc4C3=O)[C@H](OCc3ccccc3)[C@H]2OC(=O)c2ccccc2)cc1 |
